Tests used:
[1] = Compound was evaluated for pKi
Method in brief: (§1)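 Rat brain homogenate membranes (15 mg wet tissue) in 50 mmol Tris-HCl, pH 7.4 at 2 °C, with NaCl, KCl, MgCl₂ and CaCl₂. Incubated 75 min at 2 °C with 2 nmol [³H]-cytisine. Separated by GF/C filtration. Nonspecific binding defined with […] (–)-nicotine bitartrate. Ki calculated by Cheng-Prusoff using Kd 1.5 nmol.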

[2] = molecular target: Neuronal acetylcholine receptor; alpha4/beta2 (Rattus norvegicus, UniProt P09483+P12390); assay: Binding affinity against nicotinic receptors from rat brain using [3H]cytisine as radioligand; method in brief: as §1
Sequence of Neuronal acetylcholine receptor; alpha4/beta2 (P09483 whole entry): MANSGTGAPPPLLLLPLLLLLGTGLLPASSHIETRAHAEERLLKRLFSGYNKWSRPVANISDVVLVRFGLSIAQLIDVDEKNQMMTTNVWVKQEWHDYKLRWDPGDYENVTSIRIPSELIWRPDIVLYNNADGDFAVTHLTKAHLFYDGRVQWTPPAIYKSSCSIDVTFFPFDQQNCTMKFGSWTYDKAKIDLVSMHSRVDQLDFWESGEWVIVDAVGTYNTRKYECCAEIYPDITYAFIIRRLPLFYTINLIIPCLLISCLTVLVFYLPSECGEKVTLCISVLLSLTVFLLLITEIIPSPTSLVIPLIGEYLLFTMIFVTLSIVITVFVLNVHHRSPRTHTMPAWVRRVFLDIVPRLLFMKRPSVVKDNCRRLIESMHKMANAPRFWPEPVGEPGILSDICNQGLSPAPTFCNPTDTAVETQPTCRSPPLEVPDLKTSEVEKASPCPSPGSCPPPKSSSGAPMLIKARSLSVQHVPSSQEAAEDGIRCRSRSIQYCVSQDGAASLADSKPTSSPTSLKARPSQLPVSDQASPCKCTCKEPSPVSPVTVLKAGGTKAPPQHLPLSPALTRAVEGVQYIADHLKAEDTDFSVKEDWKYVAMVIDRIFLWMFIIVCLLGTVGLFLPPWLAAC
Sequence of Neuronal acetylcholine receptor; alpha4/beta2 (P12390 whole entry): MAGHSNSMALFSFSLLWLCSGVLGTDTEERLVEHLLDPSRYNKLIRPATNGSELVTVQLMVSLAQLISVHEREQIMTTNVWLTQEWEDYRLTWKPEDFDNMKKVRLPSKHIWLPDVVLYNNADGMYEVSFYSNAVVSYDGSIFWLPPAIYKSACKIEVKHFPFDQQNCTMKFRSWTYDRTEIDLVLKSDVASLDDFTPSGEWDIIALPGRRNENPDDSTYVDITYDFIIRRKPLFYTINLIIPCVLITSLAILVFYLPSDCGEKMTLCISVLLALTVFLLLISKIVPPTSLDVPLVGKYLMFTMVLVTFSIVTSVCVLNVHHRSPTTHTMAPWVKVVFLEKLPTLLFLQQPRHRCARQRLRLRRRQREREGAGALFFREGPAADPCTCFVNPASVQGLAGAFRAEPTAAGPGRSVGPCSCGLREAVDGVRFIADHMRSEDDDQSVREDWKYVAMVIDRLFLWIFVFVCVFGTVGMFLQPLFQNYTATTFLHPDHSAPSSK

[3] = molecular target: Neuronal acetylcholine receptor subunit alpha-7 (Rattus norvegicus, UniProt Q05941); assay: compound was evaluated for pKi
Sequence of Neuronal acetylcholine receptor subunit alpha-7 (Q05941 whole entry): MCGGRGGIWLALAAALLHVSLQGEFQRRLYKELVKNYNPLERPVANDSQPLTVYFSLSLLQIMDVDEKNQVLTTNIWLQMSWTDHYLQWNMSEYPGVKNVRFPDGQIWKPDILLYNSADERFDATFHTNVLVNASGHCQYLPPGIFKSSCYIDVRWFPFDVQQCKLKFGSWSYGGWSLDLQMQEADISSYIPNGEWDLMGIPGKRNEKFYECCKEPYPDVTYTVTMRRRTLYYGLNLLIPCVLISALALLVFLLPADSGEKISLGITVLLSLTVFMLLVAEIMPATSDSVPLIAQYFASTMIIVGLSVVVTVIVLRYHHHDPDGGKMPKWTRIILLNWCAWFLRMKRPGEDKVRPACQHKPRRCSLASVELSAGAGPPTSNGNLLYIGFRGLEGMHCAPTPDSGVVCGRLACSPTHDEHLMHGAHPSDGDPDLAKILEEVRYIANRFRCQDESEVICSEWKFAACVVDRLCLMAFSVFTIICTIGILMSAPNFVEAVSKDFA

Mus musculus [4] = assay: Minimal analgesic dose of compound injected intracerebroventricularly; assay type: functional
Method in brief: (§2)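 Mouse hot-plate test with compounds given icv. Minimum analgesic dose recorded; efficacy expressed relative to 5 μg morphine icv. Nicotinic origin of analgesia tested by reversal with mecamylamine 2 mg/kg i.p.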

Mus musculus [5] = assay: Effect(%) respect to that of 5 ug/kg of morphine injected intracerebroventricularly; assay type: functional; method in brief: as §2

Row | SMILES | Ki [2] [µM] | further results
1 | CN1CCN(c2cccc(F)c2)CC1.O=C(O)C(=O)O | 6.5 | Log Ki [1]: -5.19
2 | CN1CCN(c2ccc(N)cc2)CC1 | > 10 | –
3 | FC(F)(F)c1cccc(N2CCNCC2)c1 | > 10 | –
4 | Fc1ccc(N2CCNCC2)cc1 | > 10 | –
5 | CN1CCN(c2cccnn2)CC1.O=C(O)C(=O)O | 0.386 | Log Ki [1]: -6.41
6 | CN1CCN(c2cccc(N)c2)CC1 | 0.18 | Log Ki [1]: -6.74
7 | CC(=O)Oc1cccc(N2CCN(C)CC2)c1 | 0.8 | Ki [3]: 0.794 µM
8 | Cc1cccc(N2CCN(C)CC2)c1 | > 10 | –
9 | CN1CCN(c2ccc(F)cc2)CC1 | > 10 | –
10 | CN1CCN(c2cccc(Cl)c2)CC1 | > 10 | –
11 | CN1CCN(c2ccc3c(c2)OCO3)CC1 | > 10 | –
12 | CN1CCN(c2cccc(O)c2)CC1 | > 10 | –
13 | CN1CCN(C2=CC(=O)CCC2)CC1 | > 10 | –
14 | CN1CCC(c2ccccc2)CC1 | > 10 | –
15 | CN1CC=C(c2cccnc2)CC1.Cl | – | M.A.D (Mus musculus [4]): 1 µg/kg; Efficacy (Mus musculus [5]): 36.5%
16 | c1cc2c(cc1N1CCNCC1)OCO2 | > 10 | –

Row | SMILES | Ki [2] [µM] | further results
17 | C[N+]1(C)CCN(c2ccc3c(c2)OCO3)CC1.[I-] | 0.672 | Log Ki [1]: -6.17
18 | O=[N+]([O-])c1cccc(N2CCNCC2)c1 | > 10 | –
19 | O=C(O)C(=O)O.c1cncc(N2CCNCC2)c1 | 0.09 | M.A.D (Mus musculus [4]): 50 µg/kg; Efficacy (Mus musculus [5]): 51.1%; Log Ki [1]: -7.05
20 | Cc1ccccc1N1CCN(C)CC1 | > 10 | –
21 | CN1CCN(c2cccc(C#N)c2)CC1 | > 10 | –
22 | CN1CCN(c2ccc([N+](=O)[O-])cc2)CC1 | > 10 | –
23 | CC(=O)Nc1cccc(N2CCN(C)CC2)c1 | > 10 | –
24 | CN1CCN(c2ccc(O)cc2)CC1 | > 10 | –
25 | CN1CCN(C2=CC(=O)CC2)CC1 | > 10 | –
26 | c1cc(N2CCNCC2)ccn1 | > 10 | –
27 | CC(=O)c1ccc(N2CCN(C)CC2)cc1 | > 10 | –
28 | Fc1cccc(N2CCNCC2)c1 | > 10 | –
29 | CN1CCN(c2cccc(C(F)(F)F)c2)CC1 | > 10 | –
30 | CC(=O)c1ccc(N2CCNCC2)cc1 | > 10 | –
31 | CN1CC=C(c2ccccc2)CC1 | > 10 | –
